Measured values from ChEMBL document CHEMBL3227997, “Nucleosides. 110. Synthesis and antiherpes virus activity of some 2'-fluoro-2'-deoxyarabinofuranosylpyrimidine nucleosides” (J Med Chem, 1979).
≈ marks a conversion by molar mass, not a printed value.

How the values were obtained:
[1] = Cytotoxicity against mouse L5178Y cells assessed as growth inhibition after 96 hrs; type: cell-based; conditions: read-out: ID50
Summary of the method: (§1)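 Mouse leukemic lines grown in McCoy's medium with 15% fetal calf serum, starting at 40 000–60 000 cells/mL. Nucleoside added from a 50-fold concentrate; triplicate loosely capped tubes held at 37 °C in 5% CO2 for 96 h, controls reaching ~10^6 cells/mL. Cells counted electronically; percent growth inhibition calculated and the concentration for 50% inhibition reported.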

Human alphaherpesvirus 1 [2] = assay: Antiviral activity against HSV1 2931 infected in African green monkey Vero cells assessed as inhibition of virus replication at 1 ug/ml after 24 hrs relative to control; type: functional; conditions: Human alphaherpesvirus 1, 2931, Vero
Summary of the method: (§2)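 Vero monolayers infected with HSV-1 strain 2931 at about 1 PFU/cell, adsorbed 2 h, then overlaid with maintenance medium containing drug. Supernatants harvested 24 h later and titered on Vero monolayers.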

Human alphaherpesvirus 1 [3] = assay: Antiviral activity against HSV1 2931 infected in African green monkey Vero cells assessed as inhibition of virus replication at 0.1 ug/ml after 24 hrs relative to control; type: functional; conditions: Human alphaherpesvirus 1, 2931, Vero; summary of the method: as §2
Human alphaherpesvirus 1 [4] = assay: Antiviral activity against HSV1 2931 infected in African green monkey Vero cells assessed as inhibition of virus replication at 10 ug/ml after 24 hrs relative to control; type: functional; conditions: Human alphaherpesvirus 1, 2931, Vero; summary of the method: as §2
[5] = Cytotoxicity against mouse P815 cells assessed as growth inhibition after 96 hrs; type: cell-based; conditions: read-out: ID50; summary of the method: as §1
Human alphaherpesvirus 1 [6] = assay: Antiviral activity against HSV1 2931 infected in African green monkey Vero cells assessed as inhibition of virus replication at 0.01 ug/ml after 24 hrs relative to control; type: functional; conditions: Human alphaherpesvirus 1, 2931, Vero; summary of the method: as §2
Human alphaherpesvirus 1 [7] = assay: Antiviral activity against HSV1 2931 infected in African green monkey Vero cells assessed as inhibition of virus replication at 100 ug/ml after 24 hrs relative to control; type: functional; conditions: Human alphaherpesvirus 1, 2931, Vero; summary of the method: as §2
Human alphaherpesvirus 1 [8] = assay: Potency index, ratio of compound activity to vidarabine activity against HSV1 2931; type: functional

Row | SMILES | GI50 at 96 h [1] [µg/mL] | inhibition at 1 µg/mL (Human alphaherpesvirus 1 [2]) [%] | inhibition at 0.1 µg/mL (Human alphaherpesvirus 1 [3]) [%] | inhibition at 10 µg/mL (Human alphaherpesvirus 1 [4]) [%] | GI50 at 96 h [5] [µg/mL] | inhibition at 0.01 µg/mL (Human alphaherpesvirus 1 [6]) [%] | inhibition at 100 µg/mL (Human alphaherpesvirus 1 [7]) [%] | Ratio (Human alphaherpesvirus 1 [8])
1 | Nc1nc(=O)n([C@@H]2O[C@H](CO)[C@@H](O)[C@@H]2F)cc1Br | 10 (≈ 30.9 µM) | > 99 | > 90 | 100 | > 10 | < 90 |  | 
2 | Nc1nc(=O)n([C@@H]2O[C@H](CO)[C@@H](O)[C@@H]2F)cc1F | 0.5 (≈ 1.9 µM) | > 99 | > 90 | > 99.9 | 0.4 (≈ 1.52 µM) | < 90 |  | 
3 | Cc1cn([C@@H]2O[C@H](CO)[C@@H](O)[C@@H]2F)c(=O)[nH]c1=O [5-METHYL-2'-FLUOROARAURACIL] | 1.6 (≈ 6.15 µM) | > 99.9 | > 90 | 100 | 1.9 (≈ 7.3 µM) | < 90 |  | 
4 | O=c1[nH]c(=O)n([C@H]2C[C@H](O)[C@@H](CO)O2)cc1I [IDOXURIDINE] | 4.2 (≈ 11.9 µM) | < 90 | < 90 | > 90 | 0.9 (≈ 2.54 µM) | < 90 | 100 | 
5 | O=c1[nH]c(=O)n([C@@H]2O[C@H](CO)[C@@H](O)[C@@H]2F)cc1I [FIALURIDINE] | 0.9 (≈ 2.42 µM) | > 99.9 | > 90 | > 100 | 0.8 (≈ 2.15 µM) | < 90 |  | 
6 | O=c1ccn([C@@H]2O[C@H](CO)[C@@H](O)[C@@H]2F)c(=O)[nH]1 | > 10 | > 99 | < 90 | > 99 | > 10 | < 90 |  | 
7 | Nc1nc(=O)n([C@H]2C[C@H](O)[C@@H](CO)O2)cc1I [IBACITABINE] | > 100 | > 90 | < 90 | > 99.9 | > 100 | < 90 |  | 
8 | Cl.Nc1nc(=O)n([C@@H]2O[C@H](CO)[C@@H](O)[C@@H]2F)cc1I | 48 | > 100 | > 99 | 100 | 14 | > 90 | 100 | 1000
9 | O=c1[nH]c(=O)n([C@@H]2O[C@H](CO)[C@@H](O)[C@@H]2F)cc1F | 1 (≈ 3.79 µM) | > 100 | > 99 | 100 | 0.7 (≈ 2.65 µM) | < 90 |  | 
10 | Nc1ccn([C@@H]2O[C@H](CO)[C@@H](O)[C@@H]2F)c(=O)n1 | 0.05 (≈ 0.204 µM) | > 90 | > 90 | > 99.9 | 0.05 (≈ 0.204 µM) | < 90 | > 100 | 
11 | O=c1[nH]c(=O)n([C@@H]2O[C@H](CO)[C@@H](O)[C@@H]2F)cc1Br | 0.9 (≈ 2.77 µM) | > 99 | < 90 | > 100 | 1.6 (≈ 4.92 µM) | < 90 |  | 
12 | Cc1cn([C@@H]2O[C@H](CO)[C@@H](O)[C@@H]2O)c(=O)[nH]c1=O | > 100 | > 90 | < 90 | 100 | 13 (≈ 50.3 µM) | < 90 | 100 | 
13 | Nc1ccn([C@@H]2O[C@H](CO)[C@@H](O)[C@@H]2O)c(=O)n1 [CYTARABINE] | 0.02 (≈ 0.0822 µM) | > 90 | < 90 | > 100 | 0.02 (≈ 0.0822 µM) | < 90 | > 100 | 
14 | Nc1nc(=O)n([C@@H]2O[C@H](CO)[C@@H](O)[C@@H]2F)cc1Cl | 1.4 (≈ 5.01 µM) | < 90 | < 90 | > 99.9 | 1 (≈ 3.58 µM) | < 90 |  | 
15 | O=c1[nH]c(=O)n([C@@H]2O[C@H](CO)[C@@H](O)[C@@H]2F)cc1Cl | 1.4 (≈ 4.99 µM) | < 90 | < 90 | > 100 | 3.4 (≈ 12.1 µM) | < 90 |  | 
16 | O=c1[nH]c(=O)n([C@@H]2O[C@H](CO)[C@@H](O)[C@@H]2O)cc1I | 30 (≈ 81.1 µM) | < 90 | < 90 | > 90 | 16 (≈ 43.2 µM) | < 90 | > 100 | 
17 | Nc1nc(=O)n([C@@H]2O[C@H](CO)[C@@H](O)[C@@H]2O)cc1I | 0.2 (≈ 0.542 µM) | > 90 | < 90 | > 100 | 0.08 (≈ 0.217 µM) | < 90 |  | 
